Measured values published in ChEMBL document CHEMBL3271941, “Synthesis of 5,6-dihydro-8(7H)-quinolinone thiosemicarbazones as potential antitumor agents” (J Med Chem, 1977).
Activity calls are given as the source filed them. No cut-off for these calls is given here.

Columns and labels:
[1] = system: P388; assay: Antineoplastic activity against mouse P388 cells allografted in CDF1 mouse assessed as host survival time at 5 mg/kg administered daily for 6 days starting 24 hrs after tumor implantation (reference value: 11.2 +/- 0.4 days); assay type: functional
[2] = system: Mus musculus; assay: Toxicity in CDF1 mouse allografted with mouse P388 cells assessed as change in body weight at 20 mg/kg administered daily for 6 days starting 24 hrs after tumor implantation (reference value: -2.4%); assay type: organism-based; design: dose 20 mg/kg; conditions: in vivo
[3] = system: P388; assay: Antineoplastic activity against mouse P388 cells allografted in CDF1 mouse assessed as host survival time at 20 mg/kg administered daily for 6 days starting 24 hrs after tumor implantation (reference value: 11.2 +/- 0.4 days); assay type: functional
[4] = target: Alkaline phosphatase (Escherichia coli K-12) (UniProt P00634); assay: Inhibition of Escherichia coli alkaline phosphatase assessed as p-nitrophenol formation using p-nitrophenyl phosphate as substrate up to 100 uM treated 15 mins prior to substrate addition by spectrophotometric analysis
Chain of Alkaline phosphatase (Escherichia coli K-12) (P00634 whole entry): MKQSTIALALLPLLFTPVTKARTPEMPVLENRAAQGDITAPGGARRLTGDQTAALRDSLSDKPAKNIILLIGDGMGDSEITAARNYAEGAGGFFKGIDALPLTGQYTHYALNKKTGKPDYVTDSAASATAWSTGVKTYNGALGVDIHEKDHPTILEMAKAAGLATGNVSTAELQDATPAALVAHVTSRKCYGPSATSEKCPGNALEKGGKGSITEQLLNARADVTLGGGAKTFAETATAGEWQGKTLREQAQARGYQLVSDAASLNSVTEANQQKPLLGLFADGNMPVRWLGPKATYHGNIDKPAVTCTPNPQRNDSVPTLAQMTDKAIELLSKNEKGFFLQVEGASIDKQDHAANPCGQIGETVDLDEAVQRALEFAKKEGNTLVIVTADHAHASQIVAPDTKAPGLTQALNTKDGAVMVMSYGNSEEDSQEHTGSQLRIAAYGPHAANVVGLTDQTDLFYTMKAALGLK
Outline: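 E. coli alkaline phosphatase (0.021 unit) in 1 M Tris-HCl pH 9.0, preincubated 15 min at 37 °C with inhibitor added in 50% DMSO. Reaction started with 10^-3 M p-nitrophenyl phosphate. Initial rise in absorbance at 410 nm read at room temperature in a 1-cm cell. Controls had enzyme preincubated 15 min with 50% DMSO alone.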

[5] = Stability of the compound in ethanol with sodium ethoxide assessed as isomerization; assay type: physicochemical
[6] = Stability of the compound measured under neutral conditions; assay type: physicochemical
[7] = system: P388; assay: Antineoplastic activity against mouse P388 cells allografted in CDF1 mouse assessed as prolongation of host survival time at 10 mg/kg administered daily for 6 days starting 24 hrs after tumor implantation relative to control; assay type: functional
Outline: (§1)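 P388 leukemia (1×10^6 cells, intraperitoneal) in female CDF1 mice; dosing once daily for 6 consecutive days beginning 24 h post-implantation, 5-15 mice per group. Activity expressed as % T/C, the ratio of survival time of treated to untreated control animals. Daily weighing gave percent body-weight change over the treatment period as a toxicity measure.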

[8] = system: P388; assay: Antineoplastic activity against mouse P388 cells allografted in CDF1 mouse assessed as host survival time at 10 mg/kg administered daily for 6 days starting 24 hrs after tumor implantation (reference value: 11.2 +/- 0.4 days); assay type: functional
[9] = system: P388; assay: Antineoplastic activity against mouse P388 cells allografted in CDF1 mouse assessed as prolongation of host survival time at 5 mg/kg administered daily for 6 days starting 24 hrs after tumor implantation relative to control; assay type: functional; outline: as §1
[10] = system: Mus musculus; assay: Toxicity in CDF1 mouse allografted with mouse P388 cells assessed as change in body weight at 10 mg/kg administered daily for 6 days starting 24 hrs after tumor implantation (reference value: -2.4%); assay type: organism-based; design: dose 10 mg/kg; conditions: in vivo
[11] = system: Mus musculus; assay: Toxicity in CDF1 mouse allografted with mouse P388 cells assessed as change in body weight at 5 mg/kg administered daily for 6 days starting 24 hrs after tumor implantation (reference value: -2.4%); assay type: organism-based; design: dose 5 mg/kg; conditions: in vivo
[12] = system: P388; assay: Antineoplastic activity against mouse P388 cells allografted in CDF1 mouse assessed as prolongation of host survival time at 20 mg/kg administered daily for 6 days starting 24 hrs after tumor implantation relative to control; assay type: functional; outline: as §1
[13] = system: Mus musculus; assay: Toxicity in CDF1 mouse allografted with mouse P388 cells assessed as change in body weight at 2.5 mg/kg administered daily for 6 days starting 24 hrs after tumor implantation (reference value: -2.4%); assay type: organism-based; design: dose 2.5 mg/kg; conditions: in vivo
[14] = system: P388; assay: Antineoplastic activity against mouse P388 cells allografted in CDF1 mouse assessed as prolongation of host survival time at 2.5 mg/kg administered daily for 6 days starting 24 hrs after tumor implantation relative to control; assay type: functional; outline: as §1
[15] = system: P388; assay: Antineoplastic activity against mouse P388 cells allografted in CDF1 mouse assessed as host survival time at 2.5 mg/kg administered daily for 6 days starting 24 hrs after tumor implantation (reference value: 11.2 +/- 0.4 days); assay type: functional

Compound `NC(=S)N/N=C1/CCCc2cccnc21` has a Time [1] of 13 days, an Activity [2] of -30.8% and a Time [3] of 9.2 days. For the same compound, the inhibition [4] was “inactive”, the Stability [5] was “Unstable” and the Stability [6] was “Stable”. For the same compound, the T/C [7] was 141%, the Time [8] was 15.8 days and the T/C [9] was 116%. The Activity [10] was -21.5%, the Activity [11] was 6.7% and the T/C [12] was 73%.

In the case of `CNC(=S)N/N=C1\CCCc2cccnc21`, the Time [1] is reported as 16 days, the inhibition [4] is reported as “inactive” and the Activity [13] is reported as -9.3%. It also gave a T/C [14] of 119%, a Time [15] of 13.4 days and a T/C [7] of 18%. For the same compound, the Time [8] was 2 days, the T/C [9] was 143% and the Activity [11] was -12%.

For `C=CCNC(=S)N/N=C1/CCCc2cccnc21`, the Time [1] was 9.8 days, the inhibition [4] was “inactive” and the Activity [13] was 4.6%. For the same compound, the T/C [14] was 91%, the Stability [5] was “Unstable” and the Stability [6] was “Stable”. The Time [15] was 10.2 days, the T/C [7] was 70% and the Time [8] was 7.8 days. For the same compound, the T/C [9] was 88%, the Activity [10] was -6.1% and the Activity [11] was 0%.

In the case of `C=CCNC(=S)N/N=C1\CCCc2cccnc21`, the Time [1] is reported as 13.2 days, the inhibition [4] is reported as “inactive” and the Activity [13] is reported as 0.7%. It also gave a T/C [14] of 100%, a Time [15] of 11.2 days and a T/C [7] of 125%. For the same compound, the Time [8] was 14 days, the T/C [9] was 118% and the Activity [10] was -9.1%. For the same compound, the Activity [11] was -8.4%.

In the case of `CNC(=S)N/N=C1/CCCc2cccnc21`, the Time [1] is reported as 12 days, the Time [3] is reported as 2 days and the inhibition [4] is reported as “inactive”. The Stability [5] was “Unstable”, the Stability [6] was “Stable” and the T/C [7] was 121%. The Time [8] was 13.6 days, the T/C [9] was 107% and the Activity [10] was -10.8%. For the same compound, the Activity [11] was -7.7% and the T/C [12] was 18%.

In the case of `NC(=S)N/N=C1\CCCc2cccnc21`, the Time [1] is reported as 11.8 days, the inhibition [4] is reported as “inactive” and the Activity [13] is reported as -5.3%. The T/C [14] was 104%, the Time [15] was 11.6 days and the T/C [7] was 132%. For the same compound, the Time [8] was 14.8 days, the T/C [9] was 106% and the Activity [10] was -10.7%. The Activity [11] was -3.8%.
